Measurements reported in ChEMBL document CHEMBL3865834, “Dihydrobenzofuran Neolignanamides: Laccase-Mediated Biomimetic Synthesis and Antiproliferative Activity” (J Nat Prod, 2016).

Tests used:
[1] = Lipophilicity of the compound assessed as capacity factor by HPLC analysis; format: physicochemical
How it was run: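 Reversed-phase C18 HPLC (4.6 × 250 mm, 5 μm), 1 mL/min, acidified acetonitrile gradient 20→80% B over 30 min, diode-array detection. Capacity factor K = (tR − t0)/t0, where t0 is the retention time of the AA standard.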

[2] = Growth inhibition of human MCF7 cells measured after 72 hrs by MTT assay; format: functional; details: MCF7, 72 h
How it was run: (§1)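 Cells plated at (2.5−3.0) × 10^3 per 0.33 cm2, treated after 24 h with 0.01−100 μM (final) for 3 days at 37 °C, 5% CO2; controls got 0.5−1% DMSO. MTT read at 570 nm, 6−8 wells per value.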

[3] = Growth inhibition of human Caco2 cells measured after 72 hrs by MTT assay; format: functional; details: Caco-2, 72 h; how it was run: as §1
[4] = Growth inhibition of human PC3 cells measured after 72 hrs by MTT assay; format: functional; details: PC-3, 72 h; how it was run: as §1
[5] = Cell cycle arrest in human Caco2 cells assessed as accumulation at G2-phase at 100 uM measured after 24 to 36 hrs by propidium iodide staining-based flow cytometry (reference value: 28%); format: functional; details: Caco-2
How it was run: (§2)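 Caco-2 cells grown in six-well plates, treated 24–36 h, compared with vehicle-treated cells. Harvested by trypsinization, PBS-washed, fixed in 70% ethanol at 4 °C for at least 30 min. Then RNase A for 1 h at 37 °C, propidium iodide (final 50 μg/mL) for 1 h at 37 °C, and analysed by flow cytometry. Means of three independent experiments.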

Caco-2 [6] = test: Induction of apoptosis in human Caco2 cells assessed as early apoptotic cells at 100 uM measured after 24 hrs by Alexa Fluor 488 Annexin V/propidium iodide staining-based flow cytometry (reference value: 3.9%); format: functional
[7] = Cell cycle arrest in human Caco2 cells assessed as accumulation at sub-G1 phase at 100 uM measured after 24 to 36 hrs by propidium iodide staining-based flow cytometry; format: functional; details: Caco-2; how it was run: as §2
Caco-2 [8] = test: Induction of apoptosis in human Caco2 cells assessed as late apoptotic cells at 100 uM measured after 24 hrs by Alexa Fluor 488 Annexin V/propidium iodide staining-based flow cytometry (reference value: 1.8%); format: functional
[9] = Cell cycle arrest in human Caco2 cells assessed as accumulation at S-phase at 100 uM measured after 24 to 36 hrs by propidium iodide staining-based flow cytometry (reference value: 18 to 19.5%); format: functional; details: Caco-2; how it was run: as §2
Caco-2 [10] = test: Induction of apoptosis in human Caco2 cells assessed as viable cells at 100 uM measured after 24 hrs by Alexa Fluor 488 Annexin V/propidium iodide staining-based flow cytometry (reference value: 95.1%); format: functional; details: Caco-2, 24 h, read-out: Activity
Caco-2 [11] = test: Induction of apoptosis in human Caco2 cells assessed as necrotic cells at 100 uM measured after 24 hrs by Alexa Fluor 488 Annexin V/propidium iodide staining-based flow cytometry (reference value: […]); format: functional
[12] = Cell cycle arrest in human Caco2 cells assessed as accumulation at G0/G1 phase at 100 uM measured after 24 to 36 hrs by propidium iodide staining-based flow cytometry (reference value: 51.1%); format: functional; details: Caco-2; how it was run: as §2

Compound | K [1] | GI50 [2] [µM] | GI50 [3] [µM] | GI50 [4] [µM] | further results
COc1cc([C@@H]2Oc3c(OC)cc(/C=C/C(=O)NCc4cc(OC)c(OC)c(OC)c4)cc3[C@H]2C(=O)NCc2cc(OC)c(OC)c(OC)c2)ccc1O (racemic) | 6.32 | – | – | – | –
COc1cc(CNC(=O)/C=C/c2ccc3c(c2)[C@@H](C(=O)NCc2cc(OC)c(OC)c(OC)c2)[C@H](c2ccc(O)cc2)O3)cc(OC)c1OC (racemic) | 6.35 | – | – | – | –
Cc1ccc(CNC(=O)/C=C/c2cc(O)c3c(c2)[C@@H](C(=O)NCc2ccc(C)cc2)[C@H](c2ccc(O)c(O)c2)O3)cc1 (racemic) | 7.89 | – | – | – | –
COc1cc([C@@H]2Oc3c(OC)cc(/C=C/C(=O)NCc4ccc(C)cc4)cc3[C@H]2C(=O)NCc2ccc(C)cc2)ccc1O (racemic) | 8.45 | – | – | – | –
COc1cc(CNC(=O)/C=C/c2cc(O)c3c(c2)[C@@H](C(=O)NCc2cc(OC)c(OC)c(OC)c2)[C@H](c2ccc(O)c(O)c2)O3)cc(OC)c1OC (racemic) | 5.69 | – | – | – | –
O=C(/C=C/c1cc(O)c2c(c1)[C@@H](C(=O)NCCc1ccc(O)cc1)[C@H](c1ccc(O)c(O)c1)O2)NCCc1ccc(O)cc1 (racemic) | 0.56 | 39.7 | > 10 | 66 | –
O=c1[nH]cc(F)c(=O)[nH]1 [FLUOROURACIL] | – | 3.6 to 3.8 | 3.3 to 4.2 | 4.1 to 6.3 | Activity [5]: 1.9%; Activity (Caco-2 [6]): 56.2%; Activity [7]: 10.4%; Activity (Caco-2 [8]): 5.3%; Activity [9]: 37.5 to 39.8%; viability at 100 µM (Caco-2 [10]): 36.8%; Activity (Caco-2 [11]): 0.3%; Activity [12]: 50.1%
O=C(/C=C/c1ccc2c(c1)[C@@H](C(=O)NCCc1ccc(O)cc1)[C@H](c1ccc(O)cc1)O2)NCCc1ccc(O)cc1 (racemic) | 5.2 | 33.2 | 28.9 | 26 | –
Cc1ccc(CNC(=O)/C=C/c2ccc3c(c2)[C@@H](C(=O)NCc2ccc(C)cc2)[C@H](c2ccc(O)cc2)O3)cc1 (racemic) | 8.36 | – | – | – | –
COc1cc([C@@H]2Oc3c(OC)cc(/C=C/C(=O)NCCc4ccc(O)cc4)cc3[C@H]2C(=O)NCCc2ccc(O)cc2)ccc1O (racemic) [GROSSAMIDE] | 2.32 | 24 | > 100 | 21 | –
